Results as given in ChEMBL document CHEMBL4765378, “Discovery of simplified benzazole fragments derived from the marine benzosceptrin B as necroptosis inhibitors involving the receptor interacting protein Kinase-1” (Eur J Med Chem, 2020).
Calls of active or inactive are those of the source. The calls are words filed in the database; no cut-off is given here. Where a SMILES comes first, the peptide text is derived from it. The star is where a group is joined. Cbz = O=C(OCc1ccccc1)*; CH2F = FC*

Tests used:
[1] = molecular target: T1, Receptor-interacting serine/threonine-protein kinase 1 (Homo sapiens) (UniProt Q13546); assay: Inhibition of RIPK1 in human FADD-deficient Jurkat I 2.1 cells assessed as protection against TNFalpha-induced necroptosis by measuring remaining viable cells at 10 uM measured after 24 hrs by MTS assay relative to TNFalpha; type: cell-based
T1 sequence (whole entry): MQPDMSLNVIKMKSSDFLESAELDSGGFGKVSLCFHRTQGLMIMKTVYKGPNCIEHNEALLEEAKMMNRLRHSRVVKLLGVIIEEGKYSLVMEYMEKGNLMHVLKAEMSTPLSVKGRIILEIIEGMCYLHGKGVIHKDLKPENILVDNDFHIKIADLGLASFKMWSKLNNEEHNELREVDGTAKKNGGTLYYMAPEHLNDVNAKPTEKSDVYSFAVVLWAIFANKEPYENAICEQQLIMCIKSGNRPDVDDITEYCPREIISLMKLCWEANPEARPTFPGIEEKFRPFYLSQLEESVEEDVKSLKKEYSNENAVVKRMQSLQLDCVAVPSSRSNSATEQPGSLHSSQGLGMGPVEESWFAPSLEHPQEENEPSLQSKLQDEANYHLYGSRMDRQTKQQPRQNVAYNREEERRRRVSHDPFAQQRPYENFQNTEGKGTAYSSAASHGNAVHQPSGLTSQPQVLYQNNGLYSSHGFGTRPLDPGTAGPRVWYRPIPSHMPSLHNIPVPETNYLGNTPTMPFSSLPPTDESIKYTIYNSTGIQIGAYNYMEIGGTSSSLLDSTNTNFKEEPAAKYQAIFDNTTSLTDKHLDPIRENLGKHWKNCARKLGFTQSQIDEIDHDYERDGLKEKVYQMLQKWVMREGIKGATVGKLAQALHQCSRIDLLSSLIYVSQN
How it was run: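 FADD-deficient Jurkat cells co-treated 24 h with 10 ng/ml human recombinant TNF-α and 10 μM compound; MTS viability normalized to DMSO control (100%); protection delta = viability with TNF-α plus compound minus viability with TNF-α alone (negative if toxic); n = 3.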

[2] = Cytotoxicity against human FADD-deficient Jurkat I 2.1 cells assessed as reduction in cell viability at >10 uM measured after 24 hrs by MTS assay; type: cell-based; conditions: jurkat i 2.1, 24 h
[3] = tested on: Jurkat; assay: Protection against staurosporine-induced apoptosis in human Jurkat assessed as increase in cell viability at 20 uM measured after 24 hrs by MTS assay; type: functional, cell-based
[4] = tested on: Jurkat; assay: Protection against TRAIL-induced apoptosis in human Jurkat assessed as increase in cell viability at 20 uM measured after 24 hrs by MTS assay; type: functional, cell-based

Compound | Activity [1] [%] | further results
CCCCNc1nc2cccc([N+](=O)[O-])c2[nH]1 | 1.2 | 
CCCCNc1nc2ccc(-c3cccc([N+](=O)[O-])c3)cc2[nH]1 | -20.6 | 
Clc1ccc2nc(NC3CCCCC3)[nH]c2c1 | 38.2 | 
COCCNc1nc2cccc([N+](=O)[O-])c2[nH]1 | -2.3 | 
CCNc1nc2ccc(-c3cccc(OC)c3)cc2[nH]1 | -12.8 | 
CCCCNc1nc2ccc(C#C[Si](C)(C)C)cc2[nH]1 | -18.5 | 
CCCCNc1nc2ccc(C#N)cc2[nH]1 | 6.3 | 
CCNc1nc2ccc(-c3cccc([N+](=O)[O-])c3)cc2[nH]1 | -19.4 | 
CCCCNc1nc2ccc(-c3cccc(OC)c3)cc2[nH]1 | -16.8 | 
CCCCNc1nc2ccc(C(=O)NCCc3ccccc3)cc2[nH]1 | 2.6 | 
CCCCNC(=O)CNc1nc2ccc([N+](=O)[O-])cc2[nH]1 | 4.6 | 
C#CCNc1nc2ccc([N+](=O)[O-])cc2[nH]1 | 3.4 | 
CCCCNc1nc2ccc(C(=O)NCCCc3ccccc3)cc2[nH]1 | -3.6 | 
CCCCCCCCNc1nc2ccc([N+](=O)[O-])cc2[nH]1 | 6.4 | 
COCCNc1nc2ccc([N+](=O)[O-])cc2[nH]1 | 5.6 | 
C=CCNc1nc2ccc([N+](=O)[O-])cc2[nH]1 | 4.7 | 
O=[N+]([O-])c1cccc2nc(NCc3ccccc3)[nH]c12 | 5.1 | 
O=[N+]([O-])c1ccc2nc(Nc3ccc(C(F)(F)F)cc3)[nH]c2c1 | -30.8 | 
CCCNc1nc2ccc([N+](=O)[O-])cc2[nH]1 | 20 | 
CCCCNc1nc2ccc(C(=O)NCc3ccccc3)cc2[nH]1 | 5 | 
CCNc1nc2ccc(-c3ccccc3Cl)cc2[nH]1 | 4.9 | 
CC(C)CNc1nc2ccc([N+](=O)[O-])cc2[nH]1 | 53.7 | Activity [2]: Toxic
COC(=O)c1cccc2nc(NC3CCCCC3)[nH]c12 | 21.7 | 
C#Cc1ccc2nc(NCCCC)[nH]c2c1 | -21.3 | 
O=[N+]([O-])c1cccc2nc(Nc3ccccc3)[nH]c12 | 0 | 
CC(C)Nc1nc2cccc([N+](=O)[O-])c2[nH]1 | 1 | 
CCNc1nc2ccc([N+](=O)[O-])cc2[nH]1 | 6.4 | 
O=C(Nc1nc2ccc([N+](=O)[O-])cc2[nH]1)c1ccccc1 | -21.3 | 

Compound | Activity [1] [%] | further results
CCCCNc1nc2ccc(Br)cc2[nH]1 | 7.3 | 
Cc1ccc2nc(NC3CCCCC3)[nH]c2c1 | 7 | 
O=[N+]([O-])c1ccc2sc(Cl)nc2c1 | 0.1 | 
CCCCNc1nc2ccc([N+](=O)[O-])cc2s1 | 28 | 
CC(C)[C@H](NC(=O)OCc1ccccc1)C(=O)N[C@@H](C)C(=O)N[C@@H](CC(=O)O)C(=O)CF (Cbz-Val-Ala-Asp-CH2F) |  | Activity [3]: inactive; Activity [4]: inactive
O=[N+]([O-])c1ccc2nc(Nc3ccccc3)[nH]c2c1 | 41.9 | Activity [2]: Toxic
O=[N+]([O-])c1cccc2nc(NC3CCCCC3)[nH]c12 | 13 | 
O=[N+]([O-])c1ccc2nc(NC3CCCCC3)[nH]c2c1 | 68.1 | Activity [2]: Toxic
CCCCNc1nc2cc(C(F)(F)F)cc(Br)c2[nH]1 | 23.7 | 
CCCCNc1nc2cccc(C(=O)OC)c2[nH]1 | 29.2 | 
CCCCNc1nc2ccc(-c3cn(Cc4ccccc4)nn3)cc2[nH]1 | -10.5 | 
Oc1ccc(-c2cc3cccnc3[nH]2)cc1 | 57.9 | 
Brc1ccc2nc(NC3CCCCC3)[nH]c2c1 | 43.7 | 
CCNc1nc2ccc(Br)cc2[nH]1 | 10.4 | 
CCCCCCNc1nc2ccc([N+](=O)[O-])cc2[nH]1 | 23.6 | 
CN(C)c1ccc(Nc2nc3ccc([N+](=O)[O-])cc3[nH]2)cc1 | 14 | 
O=[N+]([O-])c1ccc2nc(NCc3ccccc3)[nH]c2c1 | 9 | 
CCCCNc1nc2ccc(C(=O)OC)cc2[nH]1 | 2.9 | 
O=[N+]([O-])c1ccc(Nc2nc3ccc([N+](=O)[O-])cc3[nH]2)cc1 | 3.6 | 
CCOC(=O)CNc1nc2ccc([N+](=O)[O-])cc2[nH]1 | 15.3 | 
CCCCNc1nc2ccc(-c3cccs3)cc2[nH]1 | -20.5 | 
N#Cc1ccc(Nc2nc3ccc([N+](=O)[O-])cc3[nH]2)cc1 | -31.4 | 
CC(C)Nc1nc2ccc([N+](=O)[O-])cc2[nH]1 | 16.2 | 
CCCCNc1nc2ccc(-n3cnnn3)cc2[nH]1 | -1.32 | 
CCCCNc1nc2ccc(I)cc2[nH]1 | -16.3 | 
CCNC(=O)CNc1nc2ccc([N+](=O)[O-])cc2[nH]1 | 1.9 | 
O=[N+]([O-])c1ccc2nc(Nc3ccc(Br)cc3)[nH]c2c1 | -6.1 | 
